Data: ChEMBL document CHEMBL3734706, “Syntheses and biological evaluation of C-3'-N-acyl modified taxane analogues from 1-deoxybaccatin-VI” (Eur J Med Chem, 2015)

What was measured:
[1] = Cytotoxicity against human PC3 cells incubated for 72 hrs by MTT assay; assay type: functional, cell-based; conditions: PC-3, 72 h
Outline: (§1)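 Exponentially growing human tumour cells exposed 72 h to compounds formulated in DMSO; survival read by MTT; dose–response curves over 0.001–100 μM; IC50 taken from curves.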

[2] = Cytotoxicity against human H460 cells incubated for 48 hrs by CCK-8 assay; assay type: functional, cell-based; conditions: NCI-H460, 48 h
Outline: (§2)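 Growing human tumour cells exposed to compounds for 48 h; viability read by CCK-8; IC50 determined.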

[3] = Cytotoxicity against human PC3 cells assessed as inhibition of cell survival upto 100 uM incubated for 72 hrs by MTT assay relative to control; assay type: functional, PC-3; outline: as §1
MDA-MB-231 [4] = assay: Cytotoxicity against human MDA-MB-231 cells incubated for 72 hrs by MTT assay; assay type: functional, cell-based; conditions: MDA-MB-231, 72 h; outline: as §1
MDA-MB-231 [5] = assay: Cytotoxicity against human MDA-MB-231 cells assessed as inhibition of cell survival upto 100 uM incubated for 72 hrs by MTT assay relative to control; assay type: functional; outline: as §1
HepG2 = assay: Cytotoxicity against human HepG2 cells incubated for 48 hrs by CCK-8 assay; assay type: functional, cell-based; conditions: HepG2, 48 h; outline: as §2
A549 = assay: Cytotoxicity against human A549 cells; assay type: functional, cell-based
[6] = Cytotoxicity against human HCT116 cells assessed as decrease in cell protein incubated for 48 hrs; assay type: functional, cell-based; conditions: HCT-116, 48 h

SMILES	IC50 [1] [nM]	IC50 [2] [nM]	inhibition (INH) [3] [%]	IC50 (MDA-MB-231 [4]) [nM]	inhibition (INH) (MDA-MB-231 [5]) [%]	IC50 (HepG2) [nM]	IC50 (A549) [nM]	IC50 [6] [nM]
COc1ccc(C(=O)N[C@@H](c2ccccc2)[C@@H](O)C(=O)O[C@H]2CC3[C@@H](OC(=O)c4ccccc4)[C@@H]4[C@]5(OC(C)=O)CO[C@@H]5C[C@H](O)[C@@]4(C)[C@@H](O)[C@H](O)C(=C2C)C3(C)C)cc1 (stereo not given in full)	10	199	90	< 1	90	567		
CC(=O)O[C@@]12CO[C@@H]1C[C@H](O)[C@]1(C)[C@@H]2[C@H](OC(=O)c2ccccc2)C2C[C@H](OC(=O)[C@H](O)[C@@H](NC(=O)c3cccs3)c3ccccc3)C(C)=C([C@@H](O)[C@@H]1O)C2(C)C (stereo not given in full)	1630		90	1260	90			
CCCCCC(=O)N[C@@H](c1ccccc1)[C@@H](O)C(=O)O[C@H]1CC2[C@@H](OC(=O)c3ccccc3)[C@@H]3[C@]4(OC(C)=O)CO[C@@H]4C[C@H](O)[C@@]3(C)[C@H]3OC(C)(C)O[C@@H]3C(=C1C)C2(C)C (stereo not given in full)	210			10				
CC(=O)O[C@@]12CO[C@@H]1C[C@H](O)[C@]1(C)[C@@H]2[C@H](OC(=O)c2ccccc2)C2C[C@H](OC(=O)[C@H](O)[C@@H](NC(=O)c3ccco3)c3ccccc3)C(C)=C([C@@H](O)[C@@H]1O)C2(C)C (stereo not given in full)	4	289	90	< 1	90	2020		
CC(=O)O[C@@]12CO[C@@H]1C[C@H](O)[C@]1(C)[C@@H]2[C@H](OC(=O)c2ccccc2)C2C[C@H](OC(=O)[C@H](O)[C@@H](NC(=O)c3ccc(CCl)cc3)c3ccccc3)C(C)=C([C@@H](O)[C@@H]1O)C2(C)C (stereo not given in full)	90		90	30	90			
CC(=O)O[C@@]12CO[C@@H]1C[C@H](O)[C@]1(C)[C@@H]2[C@H](OC(=O)c2ccccc2)C2C[C@H](OC(=O)[C@H](O)[C@@H](NC(=O)c3ccc(F)cc3)c3ccccc3)C(C)=C([C@@H](O)[C@@H]1O)C2(C)C (stereo not given in full)	20		90	< 1	90			
CC(=O)O[C@H]1C(=O)[C@]2(C)[C@@H](OC(C)=O)C[C@H]3OC[C@@]3(OC(C)=O)[C@H]2[C@H](OC(=O)c2ccccc2)C2C[C@H](OC(=O)[C@H](O)[C@@H](NC(=O)c3ccccc3)c3ccccc3)C(C)=C1C2(C)C (stereo not given in full)							62	
CCCCCC(=O)N[C@@H](c1ccccc1)[C@@H](O)C(=O)O[C@H]1CC2[C@@H](OC(=O)c3ccccc3)[C@@H]3[C@]4(OC(C)=O)CO[C@@H]4C[C@H](O)[C@@]3(C)[C@@H](O)[C@H](O)C(=C1C)C2(C)C (stereo not given in full)	10		40	< 1	40			
CC(=O)O[C@@]12CO[C@@H]1C[C@H](O)[C@]1(C)[C@@H]2[C@H](OC(=O)c2ccccc2)C2C[C@H](OC(=O)[C@H](O)[C@@H](NC(=O)c3cc4ccccc4o3)c3ccccc3)C(C)=C([C@@H](O)[C@@H]1O)C2(C)C (stereo not given in full)	70		90	20	90			
CC(=O)OC1[C@H](OC(C)=O)C2=C(C)[C@@H](OC(=O)[C@H](O)[C@@H](NC(=O)c3ccccc3)c3ccccc3)CC([C@@H](OC(=O)c3ccccc3)[C@@H]3[C@]4(OC(C)=O)CO[C@@H]4C[C@H](OC(C)=O)[C@@]13C)C2(C)C (stereo not given in full)								31.5
CCCCCC(=O)N[C@@H](c1ccccc1)[C@@H](O)C(=O)O[C@H]1CC2[C@@H](OC(=O)c3ccccc3)[C@@H]3[C@]4(OC(C)=O)CO[C@@H]4C[C@H](OC(C)=O)[C@@]3(C)C(=O)[C@H](OC(C)=O)C(=C1C)C2(C)C (stereo not given in full)	330			270				
CC(=O)O[C@H]1C(=O)[C@@]2(C)[C@H]([C@H](OC(=O)c3ccccc3)[C@]3(O)C[C@H](OC(=O)[C@H](O)[C@@H](NC(=O)c4ccccc4)c4ccccc4)C(C)=C1C3(C)C)[C@]1(OC(C)=O)CO[C@@H]1C[C@@H]2O [PACLITAXEL]	< 1	4290	40	< 1	40	1220		2.8
